Results from different studies.
Lines come from different studies, so protocols differ.
Target: Dual specificity protein kinase CLK4 (CLK4, Homo sapiens, UniProt Q9HAZ1)

SMILES	assay	setting	remaining binding
O=C(c1ccc(Nc2ncc(Cl)c(-c3ccc(Cl)s3)n2)cc1)N1CCC(N2CCCC2)CC1	binding, competition with immobilised ligand	1 µM	2.1%
C=CC(=O)N1CCC(C(=O)NCC(=O)N2CCN(c3nc(-c4cnc(N)nc4C(F)F)nc(N4CCOCC4)n3)CC2)CC1	binding, competition with immobilised ligand	1 µM	100%
O=C(NCCCC1CCCCC1)c1ccc(CNC(=O)c2cnn(-c3ccccc3)c2C(F)(F)F)cc1	cell-free assay, competition with immobilised ligand	0.1 µM	100%
CN(C)c1ncc(F)c(-c2cnn3ncccc23)n1	binding	1 µM	61%
Cc1c(NC(=O)c2cc(C(N)=O)nc3cc(F)ccc23)c(C(F)(F)F)nn1Cc1ccc(C(C)(C)C)cc1	cell-free assay, competition with immobilised ligand	1 µM	100%
O=C(NCCCN1CCOCC1)c1ccc(Nc2ncc(Cl)c(-c3ccc(Cl)s3)n2)cc1	binding, competition with immobilised ligand	1 µM	1.6%
COc1ccnn2ncc(-c3ccnc(N(C)C)n3)c12	binding	1 µM	4.2%
COc1ncc2cc3ccccc3nc2c1C#N	cell-free assay, competition with immobilised ligand	5 µM	86%
O=C1NC(c2ccccn2)Sc2ccccc21 (stereo not shown)	cell-free assay, competition with immobilised ligand	1 µM	97%
N[C@@H]1CCN(c2nccc(-c3cnn4ncccc34)n2)C1	binding	1 µM	25%
CNC(=O)[C@@H]1CC[C@@H](n2c(-c3ccc4cnccc4c3)nc3ccc(C(=O)NCc4cccc(C(N)=O)c4)cc32)C1	binding, competition with immobilised ligand	1 µM	100%
c1cnn2ncc(-c3ccnc(N4CCC45COC5)n3)c2c1	binding	1 µM	6.2%
O=C(N1CCS(=O)(=O)CC1)N1C[C@H](c2ccc(OC(F)(F)F)cc2)C[C@H](c2nc(C3CC3)no2)C1	cell-free assay, competition with immobilised ligand	1 µM	100%
C[C@H]1CCN(c2nccc(-c3cnn4ncccc34)n2)C1	binding	1 µM	9.9%
Cc1nc(N2CC[C@@H](O)C2)ncc1-c1cc(C(F)(F)F)cc2[nH]ncc12	binding, competition with immobilised ligand	1 µM	92%
Nc1ncc2c(n1)-c1c([nH]c3ccc(C#CC4CC4)cc13)CCCC2	binding, competition with immobilised ligand	1 µM	76%
O=C(NCC1CCOCC1)c1n[nH]cc1NC(=O)c1c(F)cccc1F	binding, competition with immobilised ligand	1 µM	32%
CN(c1nccc(-c2cnn3ncccc23)n1)C1CC1	binding	1 µM	70%
Cc1cnc(Nc2ccc(C(=O)N3CCC(N4CCCC4)CC3)cc2)nc1-c1cc2ccccc2s1	binding, competition with immobilised ligand	1 µM	11%
Cc1cnn2ncc(-c3ccnc(N(C)C)n3)c2c1	binding	1 µM	9.7%
COc1cnc(Nc2cccc(S(N)(=O)=O)c2)nc1N1CCN(c2ccccc2)CC1	binding, competition with immobilised ligand	1 µM	100%
CNCc1ccccc1-c1csc([C@@H](C)Nc2nc(C)nc3cc(OC)c(OC)cc23)c1	cell-free assay, competition with immobilised ligand	1 µM	100%
